ChEMBL document CHEMBL1121378, “Lipophilic and hydrophilic esters of 4-acetyl-2-(2-hydroxyethyl)-5,6-bis(4-chlorophenyl)-2H-pyridazin-3-one as antihypertensive agents” (1980)

Key:
Type in all cases: functional
[1] = test system: Rattus norvegicus; test: Antihypertensive activity in spontaneously hypertensive rats was measured as average blood pressure at 12 mg/kg, p.o. after 4 hours of postdose-1; details: route oral
Method in brief: (§1)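 SHR model with two successive doses, designated dose 1 and dose 2. Group-average blood pressure in mmHg was recorded before dosing and at 4 h and 24 h after each dose. The route is oral unless marked intra-arterial or subcutaneous. A table footnote marks doses that gave no significant lowering at 4 or 24 h postdose.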

[2] = test system: Rattus norvegicus; test: Antihypertensive activity in spontaneously hypertensive rats was measured as average blood pressure at 100 mg/kg, p.o. before predose; details: route oral; method in brief: as §1
[3] = test system: Rattus norvegicus; test: Antihypertensive activity in spontaneously hypertensive rats was measured as average blood pressure at 12 mg/kg, p.o. after 24 hours of postdose-2; details: route oral; method in brief: as §1
[4] = test system: Rattus norvegicus; test: Antihypertensive activity in spontaneously hypertensive rats was measured as average blood pressure at 4 mg/kg, po before predose; method in brief: as §1
[5] = test system: Rattus norvegicus; test: Antihypertensive activity in spontaneously hypertensive rats was measured as average blood pressure at 4 mg/kg, p.o. after 4 hours of postdose-2; details: route oral; method in brief: as §1
[6] = test system: Rattus norvegicus; test: Antihypertensive activity in spontaneously hypertensive rats was measured as average blood pressure at 100 mg/kg, p.o. after 4 hours of postdose-2; details: route oral; method in brief: as §1
[7] = test system: Rattus norvegicus; test: Antihypertensive activity in spontaneously hypertensive rats was measured as average blood pressure at 4 mg/kg, po after 24 hours of postdose-1; method in brief: as §1
[8] = test system: Rattus norvegicus; test: Antihypertensive activity in spontaneously hypertensive rats was measured as average blood pressure at 12 mg/kg, p.o. after 24 hours of postdose-1; details: route oral; method in brief: as §1
[9] = test system: Rattus norvegicus; test: Antihypertensive activity in spontaneously hypertensive rats was measured as average blood pressure at 4 mg/kg, p.o. after 24 hours of postdose-2; details: route oral; method in brief: as §1
[10] = test system: Rattus norvegicus; test: Antihypertensive activity in spontaneously hypertensive rats was measured as average blood pressure at 4 mg/kg, p.o. after 4 hours of postdose-1; details: route oral; method in brief: as §1
[11] = test system: Rattus norvegicus; test: Antihypertensive activity in spontaneously hypertensive rats was measured as average blood pressure at 100 mg/kg, p.o. after 24 hours of postdose-2; details: route oral; method in brief: as §1
[12] = test system: Rattus norvegicus; test: Antihypertensive activity in spontaneously hypertensive rats was measured as average blood pressure at 100 mg/kg, p.o. after 24 hours of postdose-1; details: route oral; method in brief: as §1
[13] = test system: Rattus norvegicus; test: Antihypertensive activity in spontaneously hypertensive rats was measured as average blood pressure at 12 mg/kg, p.o. after 4 hours of postdose-2; details: route oral; method in brief: as §1
[14] = test system: Rattus norvegicus; test: Antihypertensive activity in spontaneously hypertensive rats was measured as average blood pressure at 100 mg/kg, p.o. after 4 hours of postdose-1; details: route oral; method in brief: as §1
[15] = test system: Rattus norvegicus; test: Antihypertensive activity in spontaneously hypertensive rats was measured as average blood pressure at 12 mg/kg, p.o. before predose; details: route oral; method in brief: as §1

## CC(=O)c1c(-c2ccc(Cl)cc2)c(-c2ccc(Cl)cc2)nn(CCOC(=O)CN)c1=O.Cl
[1]
  BP: 164 mmHg
[2]
  BP: 178 mmHg
[3]
  BP: 164 mmHg
[4]
  BP: 184 mmHg
[5]
  BP: 161 mmHg
[6]
  BP: 124 mmHg
[7]
  BP: 189 mmHg
[8]
  BP: 161 mmHg
[9]
  BP: 175 mmHg
[10]
  BP: 162 mmHg
[11]
  BP: 166 mmHg
[12]
  BP: 131 mmHg
[13]
  BP: 153 mmHg
[14]
  BP: 138 mmHg
[15]
  BP: 199 mmHg
